Measured values taken from ChEMBL document CHEMBL1139492, “Structure-activity relationships and effects on neuroactive steroid synthesis in a series of 2-phenylimidazo[1,2-a]pyridineacetamide peripheral benzodiazepine receptors ligands” (J Med Chem, 2005).

Key:
[1] = biological target: GABA-A receptor; anion channel; assay: Displacement of [3H]flunitrazepam from central benzodiazepine GABA-A receptor of rat cerebral cortex; type: tissue-based
Procedure, shortened: (§1)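 Rat cerebral cortex homogenised in 50 vol ice-cold 50 mM Tris-HCl pH 7.4, spun twice at 20 000g for 10 min. Membranes (0.4–0.5 mg protein) incubated with [3H]flunitrazepam for 60 min at 0 °C. Rapid filtration on GF/B filters, scintillation counting. Nonspecific binding with 5 μM diazepam. Means of three experiments in duplicate; Ki reported.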

[2] = biological target: GABA-A receptor; anion channel; assay: Inhibitory concentration of central benzodiazepine GABA-A receptor of rat cerebral cortex; type: tissue-based; procedure, shortened: as §1
Translocator protein [3] = biological target: T1, Translocator protein (Rattus norvegicus, UniProt P16257); assay: Displacement of [3H]-PK11195 from peripheral benzodiazepine receptor of rat ovary; type: tissue-based, Female gonad
Procedure, shortened: (§2)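 Rat tissue (cerebral cortex, ovary) homogenised in 50 vol PBS pH 7.4 at 4 °C, spun at 40 000g for 30 min, washed, resuspended in 10 vol PBS. […] Filtration on polyethyleneimine-soaked GF/B filters, scintillation counting. […] Means of three experiments in duplicate; Ki reported.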

Translocator protein [4] = biological target: T1, Translocator protein; assay: Displacement of [3H]PK11195 from peripheral benzodiazepine receptor of rat cerebral cortex; type: tissue-based; procedure, shortened: as §2
[5] = biological target: Benzodiazepine receptors; peripheral & central (Rattus norvegicus) (UniProt O09028+P15431+P18506+P18508+P19969+P20236+P23574+P23576+P28471+P28473+P30191+P62813+P63079+P63138+Q91ZM7+Q9ES14+P16257); assay: Ratio of inhibition for peripheral benzodiazepine receptor of rat ovary and central benzodiazepine GABA-A receptor; type: tissue-based; parameters: scale not given here; conditions: Female gonad
Translocator protein [6] = biological target: T1, Translocator protein; assay: Inhibitory concentration against peripheral benzodiazepine receptor of rat ovary; type: tissue-based, Female gonad; procedure, shortened: as §2
Translocator protein [7] = biological target: T1, Translocator protein; assay: Inhibitory concentration against peripheral benzodiazepine receptor of rat cerebral cortex; type: tissue-based; procedure, shortened: as §2

T1 sequence (P16257 whole entry, looked up): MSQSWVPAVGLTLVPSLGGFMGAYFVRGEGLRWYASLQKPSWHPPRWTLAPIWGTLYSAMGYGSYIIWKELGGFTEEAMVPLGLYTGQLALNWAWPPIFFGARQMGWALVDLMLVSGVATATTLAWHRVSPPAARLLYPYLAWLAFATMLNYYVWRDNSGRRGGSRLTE

O=C(Cc1c(-c2ccc(Cl)cc2)nc2c(Cl)cc(Cl)cn12)N1CCc2ccccc2C1
Ki [1]: 6880 nM | pIC50 [2]: 5 | Ki (Translocator protein [3]): 25.3 nM | Ki (Translocator protein [4]): 2.97 nM | Selectivity index [5]: 2.45 | IC50 (Translocator protein [6]): 35.6 nM | IC50 (Translocator protein [7]): 4.86 nM

CC(C)(C)N(Cc1ccccc1)C(=O)Cc1c(-c2ccc(Cl)cc2)nc2c(Cl)cc(Cl)cn12
Ki [1]: 7590 nM | pIC50 [2]: 5 | Ki (Translocator protein [3]): 12900 nM | Ki (Translocator protein [4]): 2100 nM | Selectivity index [5]: -0.26 | IC50 (Translocator protein [6]): 18200 nM | IC50 (Translocator protein [7]): 3440 nM

O=C(Cc1c(-c2ccccc2)nc2c(Cl)cc(Cl)cn12)Nc1ccncc1
Ki [1]: 7750 nM | pIC50 [2]: 5 | Ki (Translocator protein [3]): 2970 nM | Ki (Translocator protein [4]): 1240 nM | Selectivity index [5]: 0.387 | IC50 (Translocator protein [6]): 4100 nM | IC50 (Translocator protein [7]): 2100 nM

CN(Cc1ccccc1)C(=O)Cc1c(-c2ccc(Cl)cc2)nc2c(Cl)cc(Cl)cn12
Ki [1]: 6880 nM | pIC50 [2]: 5 | Ki (Translocator protein [4]): 1.38 nM

CC(C(=O)N(C)Cc1ccccc1)c1c(-c2ccc(Cl)cc2)nc2c(Cl)cc(Cl)cn12 (stereo not drawn)
Ki [1]: 7010 nM | pIC50 [2]: 5 | Ki (Translocator protein [3]): 8330 nM | Ki (Translocator protein [4]): 5770 nM | IC50 (Translocator protein [6]): 11600 nM | IC50 (Translocator protein [7]): 9890 nM

CC(C(=O)N(C)C1CCCCC1)c1c(-c2ccc(Cl)cc2)nc2c(Cl)cc(Cl)cn12 (stereo not drawn)
Ki [1]: 7010 nM | pIC50 [2]: 5 | Ki (Translocator protein [3]): 2210 nM | Ki (Translocator protein [4]): 2990 nM | Selectivity index [5]: 0.513 | IC50 (Translocator protein [6]): 3070 nM | IC50 (Translocator protein [7]): 5150 nM

CCCCN(CCCC)C(=O)Cc1c(-c2ccc(Cl)cc2)nc2ccc(Cl)cn12
Ki [1]: 68.9 nM | pIC50 [2]: 7.051 | Ki (Translocator protein [3]): 4.77 nM | Ki (Translocator protein [4]): 1.69 nM | Selectivity index [5]: 1.12 | IC50 (Translocator protein [6]): 6.73 nM | IC50 (Translocator protein [7]): 3.27 nM

CN(CCc1ccccn1)C(=O)Cc1c(-c2ccccc2)nc2c(Cl)cc(Cl)cn12
Ki [1]: 7750 nM | pIC50 [2]: 5 | Ki (Translocator protein [3]): 3670 nM | Ki (Translocator protein [4]): 1280 nM | Selectivity index [5]: 0.296 | IC50 (Translocator protein [6]): 5060 nM | IC50 (Translocator protein [7]): 2170 nM

O=C(Cc1c(-c2ccc(Cl)cc2)nc2c(Cl)cc(Cl)cn12)NCc1ccccc1
Ki [1]: 7010 nM | pIC50 [2]: 5 | Ki (Translocator protein [4]): 98.8 nM | IC50 (Translocator protein [7]): 169 nM

CCCCN(C(=O)Cc1c(-c2ccc(Cl)cc2)nc2c(Cl)cc(Cl)cn12)c1ccccc1
Ki [1]: 6880 nM | pIC50 [2]: 5 | Ki (Translocator protein [3]): 3.65 nM | Ki (Translocator protein [4]): 7.84 nM | Selectivity index [5]: 3.32 | IC50 (Translocator protein [6]): 4.8 nM | IC50 (Translocator protein [7]): 13.3 nM

CCCN(CCC)C(=O)C(C)c1c(-c2ccc(Cl)cc2)nc2c(Cl)cc(Cl)cn12 (stereo not drawn)
Ki [1]: 7010 nM | pIC50 [2]: 5 | Ki (Translocator protein [3]): 1930 nM | Ki (Translocator protein [4]): 701 nM | Selectivity index [5]: 0.572 | IC50 (Translocator protein [6]): 2680 nM | IC50 (Translocator protein [7]): 1200 nM

O=C(Cc1c(-c2ccccc2)nc2c(Cl)cc(Cl)cn12)N1CCCCC1
Ki [1]: 7590 nM | pIC50 [2]: 5 | Ki (Translocator protein [3]): 1030 nM | Ki (Translocator protein [4]): 95.9 nM | Selectivity index [5]: 0.837 | IC50 (Translocator protein [6]): 1460 nM | IC50 (Translocator protein [7]): 157 nM

CCOC(=O)C1CCCN(C(=O)Cc2c(-c3ccc(Cl)cc3)nc3c(Cl)cc(Cl)cn23)C1 (stereo not drawn)
Ki [1]: 6880 nM | pIC50 [2]: 5 | Ki (Translocator protein [3]): 1740 nM | Ki (Translocator protein [4]): 79.8 nM | Selectivity index [5]: 0.597 | IC50 (Translocator protein [6]): 2530 nM | IC50 (Translocator protein [7]): 143 nM

CCCCCCN(CCCCCC)C(=O)Cc1c(-c2ccc(Cl)cc2)nc2ccc(Cl)cn12
Ki [1]: 2560 nM | pIC50 [2]: 5.481 | Ki (Translocator protein [3]): 35.3 nM | Ki (Translocator protein [4]): 3.01 nM | Selectivity index [5]: 1.83 | IC50 (Translocator protein [6]): 48.8 nM | IC50 (Translocator protein [7]): 5.11 nM

O=C(Cc1c(-c2ccc(Cl)cc2)nc2c(Cl)cc(Cl)cn12)NC1CCCCC1
Ki [1]: 7590 nM | pIC50 [2]: 5 | Ki (Translocator protein [3]): 749 nM | Ki (Translocator protein [4]): 140 nM | Selectivity index [5]: 0.977 | IC50 (Translocator protein [6]): 1050 nM | IC50 (Translocator protein [7]): 229 nM

O=C(Cc1c(-c2ccc(Cl)cc2)nc2c(Cl)cc(Cl)cn12)Nc1ccccc1
Ki [1]: 6880 nM | pIC50 [2]: 5 | Ki (Translocator protein [3]): 18.3 nM | Ki (Translocator protein [4]): 11.7 nM | Selectivity index [5]: 2.6 | IC50 (Translocator protein [6]): 25.2 nM | IC50 (Translocator protein [7]): 19.9 nM

O=C(Cc1c(-c2ccccc2)nc2c(Cl)cc(Cl)cn12)N1CCc2ccccc2C1
Ki [1]: 6880 nM | pIC50 [2]: 5 | Ki (Translocator protein [3]): 164 nM | Ki (Translocator protein [4]): 23.6 nM | Selectivity index [5]: 1.64 | IC50 (Translocator protein [6]): 231 nM | IC50 (Translocator protein [7]): 38.7 nM

O=C(Cc1c(-c2ccccc2)nc2c(Cl)cc(Cl)cn12)N1CCCC1
Ki [1]: 6880 nM | pIC50 [2]: 5 | Ki (Translocator protein [3]): 6650 nM | Ki (Translocator protein [4]): 757 nM | Selectivity index [5]: 0.029 | IC50 (Translocator protein [7]): 1240 nM

O=C(Cc1c(-c2ccc(Cl)cc2)nc2c(Cl)cc(Cl)cn12)N1CCCC1
Ki [1]: 7010 nM | pIC50 [2]: 5 | Ki (Translocator protein [3]): 608 nM | Ki (Translocator protein [4]): 126 nM | Selectivity index [5]: 1.02 | IC50 (Translocator protein [6]): 843 nM | IC50 (Translocator protein [7]): 215 nM

O=C(Cc1c(-c2ccc(Cl)cc2)nc2c(Cl)cc(Cl)cn12)N1CCN(Cc2ccccc2)CC1
Ki [1]: 6880 nM | pIC50 [2]: 5 | Ki (Translocator protein [3]): 516000 nM | Ki (Translocator protein [4]): 12700 nM | Selectivity index [5]: -1.86 | IC50 (Translocator protein [6]): 726000 nM | IC50 (Translocator protein [7]): 20800 nM

CCCCN(Cc1ccccc1)C(=O)Cc1c(-c2ccccc2)nc2c(Cl)cc(Cl)cn12
Ki [1]: 7010 nM | pIC50 [2]: 5 | Ki (Translocator protein [3]): 64.7 nM | Ki (Translocator protein [4]): 14.1 nM | Selectivity index [5]: 2.05 | IC50 (Translocator protein [6]): 89.7 nM | IC50 (Translocator protein [7]): 24.2 nM

CN(CCc1ccccn1)C(=O)Cc1c(-c2ccc(Cl)cc2)nc2c(Cl)cc(Cl)cn12
Ki [1]: 7750 nM | pIC50 [2]: 5 | Ki (Translocator protein [3]): 3690 nM | Ki (Translocator protein [4]): 530 nM | Selectivity index [5]: 0.294 | IC50 (Translocator protein [6]): 5080 nM | IC50 (Translocator protein [7]): 899 nM

CCCCNC(=O)Cc1c(-c2ccc(Cl)cc2)nc2c(Cl)cc(Cl)cn12
Ki [1]: 6880 nM | pIC50 [2]: 5 | Ki (Translocator protein [3]): 170 nM | Ki (Translocator protein [4]): 170 nM | Selectivity index [5]: 1.54 | IC50 (Translocator protein [6]): 290 nM | IC50 (Translocator protein [7]): 390 nM

O=C(Cc1c(-c2ccccc2)nc2c(Cl)cc(Cl)cn12)NC1CCCCC1
Ki [1]: 7010 nM | pIC50 [2]: 5 | Ki (Translocator protein [3]): 942 nM | Ki (Translocator protein [4]): 771 nM | Selectivity index [5]: 0.884 | IC50 (Translocator protein [6]): 1310 nM | IC50 (Translocator protein [7]): 1320 nM

CCCN(Cc1ccc([N+](=O)[O-])cc1)C(=O)Cc1c(-c2ccc(Cl)cc2)nc2c(Cl)cc(Cl)cn12
Ki [1]: 6880 nM | pIC50 [2]: 5 | Ki (Translocator protein [3]): 50.5 nM | Ki (Translocator protein [4]): 16 nM | Selectivity index [5]: 2.16 | IC50 (Translocator protein [6]): 69.7 nM | IC50 (Translocator protein [7]): 27.2 nM

CCCCN(C(=O)Cc1c(-c2ccc(Cl)cc2)nc2ccc(Cl)cn12)c1ccccc1
Ki [1]: 506 nM | pIC50 [2]: 6.133 | Ki (Translocator protein [3]): 8.82 nM | Ki (Translocator protein [4]): 0.884 nM | Selectivity index [5]: 1.8 | IC50 (Translocator protein [6]): 11.6 nM | IC50 (Translocator protein [7]): 1.5 nM

CCOC(=O)C1CCCN(C(=O)Cc2c(-c3ccc(Cl)cc3)nc3ccc(Cl)cn23)C1 (stereo not drawn)
Ki [1]: 130 nM | pIC50 [2]: 6.725 | Ki (Translocator protein [3]): 207 nM | Ki (Translocator protein [4]): 19.6 nM | Selectivity index [5]: -0.205 | IC50 (Translocator protein [6]): 302 nM | IC50 (Translocator protein [7]): 35.2 nM

CCCCCCN(CCCCCC)C(=O)Cc1c(-c2ccc(Cl)cc2)nc2c(Cl)cc(Cl)cn12
Ki [1]: 7750 nM | pIC50 [2]: 5 | Ki (Translocator protein [3]): 1890 nM | Ki (Translocator protein [4]): 222 nM | Selectivity index [5]: 0.584 | IC50 (Translocator protein [6]): 2610 nM | IC50 (Translocator protein [7]): 377 nM

CCCCN(CCCC)C(=O)Cc1c(-c2ccc(Cl)cc2)nc2ccccn12
Selectivity index [5]: 1.19
